Screening data: PubChem, The Scripps Research Institute Molecular Screening Center
RORA inh = inhibitors of orphan receptor RORA, primary screen, cell-based, luminescence. actives 0.43% (n = 65,000). inhibition, % at 10 µM. CHO-K1 Gal4-RORA LBD luciferase reporter. AID 561, 2006;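 active = inhibition above the mean of all tested compounds plus 3 SD, cut at about 52% in these data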;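 note: 0% = RORA-transfected cells with DMSO and 100% = mock-transfected cells lacking RORA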
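Test system: CHO-K1 cells with Gal4-hRORA LBD fusion and pG5-luc reporter | Timing: 20 h compound treatment, 37 °C | Detection: Luminescence from basal luciferase reporter expression | Read-out basis: % inhibition of basal luciferase versus +RORA/-RORA DMSO controls | Repeats: One measurement per compound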
Starred values were filed as active, the others as inactive. The entries come from a sample that favours hits as a whole.

For COc1cc(C(Nc2ccccn2)c2ccc3ccc(C)nc3c2O)cc(OC)c1O (stereo not given) the results were RORA inh -0.2.
C(=N\n1cnnc1)/c1ccc(OC2CSC2)cc1 was read as RORA inh -20.3.
Screening CNC(=O)c1c(NC(=O)c2nc3ccccc3s2)sc2c1CCC2 returned RORA inh -96.0.
Screening O=C(CSCc1cccc(F)c1)N1CCN(c2ccccc2)CC1 returned RORA inh -52.6.
Cc1ccc2cccc(S(=O)(=O)n3nc(C)cc3C)c2n1 was read as RORA inh 19.5.
Screening COc1cccc(-c2nnc3n2N=C(C(C)(C)C)CS3)c1 returned RORA inh 62.3*.
CCn1c(CSc2nnc(-c3cccnc3)n2-c2ccccc2C)nc2cc(C(=O)O)ccc21 was read as RORA inh 23.5.
CCN(C(=O)c1cccs1)c1nnc(-c2ccncc2)s1 was read as RORA inh -0.2.
`Cn1c(Cc2ccccc2)nnc1SCCC(=O)Nc1ccccc1` gave RORA inh 10.5.
Cn1nc(CC(=O)Nc2ccc(N3CCN(C(=O)OC(C)(C)C)CC3)cc2)c2ccccc2c1=O was read as RORA inh 85.9*.
CC(=O)N1CCN(c2ccc(Nc3nc(C)nc4c3oc3ccccc34)cc2)CC1 was read as RORA inh -18.5.
`COC(=O)/C(=C1/Oc2cc(C)oc(=O)c2S1)C(F)(F)F` gave RORA inh 94.7*.
